Test results as given in ChEMBL document CHEMBL5058577, “EUbOPEN Chemogenomics Library 2 (Multiplex)” (2022).

System: U2OS
Experiment: Multiplex assay against U2OS
Format: toxicity, cell-based
Conditions: human
Procedure, shortened: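 Live cells carried four stains from seeding: Hoechst33342, BioTracker Green Microtubule Cytoskeleton Dye, MitoTracker Red and Annexin V Alexa Fluor 680. They were imaged on a CQ1 microscope at 37°C and 5% CO2 after compound addition. Using CellPathfinder machine-learning gating, cells were split into Hoechst high-intensity objects or normal cells, normal cells into healthy, pyknosed or fragmented nuclei, and pyknosed cells into mitotic or apoptotic; tubulin, mitochondrial-mass and membrane-permeability phenotypes are per cents of healthy-nucleus cells.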

[1] = 12 h, 1 µM, compound concentration 1 uM, replicate 1
[2] = 12 h, 1 µM, compound concentration 1 uM, replicate 2
[3] = 12 h, 10 µM, compound concentration 10 uM, replicate 1
[4] = 12 h, 10 µM, compound concentration 10 uM, replicate 2
[5] = 24 h, 1 µM, compound concentration 1 uM, replicate 1
[6] = 24 h, 1 µM, compound concentration 1 uM, replicate 2
[7] = 24 h, 10 µM, compound concentration 10 uM, replicate 1
[8] = 24 h, 10 µM, compound concentration 10 uM, replicate 2
[9] = 48 h, 1 µM, compound concentration 1 uM, replicate 1
[10] = 48 h, 1 µM, compound concentration 1 uM, replicate 2
[11] = 48 h, 10 µM, compound concentration 10 uM, replicate 1
[12] = 48 h, 10 µM, compound concentration 10 uM, replicate 2

For `COc1ccc2c(c1OCc1ccccc1)C[C@@H](C(=O)O)N(C(=O)C(c1ccccc1)c1ccccc1)C2` [OLODANRIGAN], the “Population Apoptotic (%)” value [1] was 82%, the “Population Fragmented Nuclei (%)” value [1] was 31% and the “Population Healthy Nuclei (%)” value [1] was 59%. The “Population Hoechst High Intensity Objects (%)” value [1] was 2%, the “Population Membrane Permeable-Phenotype (%)” value [1] was 4% and the “Population Mitochondria Different-Phenotype (%)” value [1] was 0%. For the same compound, the “Population Mitotic Cells (%)” value [1] was 17%, the “Population Normal (%)” value [1] was 97% and the “Population Pyknosed Nuclei (%)” value [1] was 8%. The “Population Tubulin-Different-Phenotype (%)” value [1] was 1%, the “Total Cell Count” value [1] was 286 and the “Population Apoptotic (%)” value [2] was 66%. The “Population Fragmented Nuclei (%)” value [2] was 18%, the “Population Healthy Nuclei (%)” value [2] was 75% and the “Population Hoechst High Intensity Objects (%)” value [2] was 3%. For the same compound, the “Population Membrane Permeable-Phenotype (%)” value [2] was 6%, the “Population Mitochondria Different-Phenotype (%)” value [2] was 4% and the “Population Mitotic Cells (%)” value [2] was 33%. The “Population Normal (%)” value [2] was 96%, the “Population Pyknosed Nuclei (%)” value [2] was 5% and the “Population Tubulin-Different-Phenotype (%)” value [2] was 2%. For the same compound, the “Total Cell Count” value [2] was 112, the “Population Apoptotic (%)” value [3] was 78% and the “Population Fragmented Nuclei (%)” value [3] was 30%. For the same compound, the “Population Healthy Nuclei (%)” value [3] was 64%, the “Population Hoechst High Intensity Objects (%)” value [3] was 1% and the “Population Membrane Permeable-Phenotype (%)” value [3] was 6%. The “Population Mitochondria Different-Phenotype (%)” value [3] was 1%, the “Population Mitotic Cells (%)” value [3] was 21% and the “Population Normal (%)” value [3] was 98%. For the same compound, the “Population Pyknosed Nuclei (%)” value [3] was 5%, the “Population Tubulin-Different-Phenotype (%)” value [3] was 2% and the “Total Cell Count” value [3] was 273. For the same compound, the “Population Apoptotic (%)” value [4] was 81%, the “Population Fragmented Nuclei (%)” value [4] was 26% and the “Population Healthy Nuclei (%)” value [4] was 63%. The “Population Hoechst High Intensity Objects (%)” value [4] was 0%, the “Population Membrane Permeable-Phenotype (%)” value [4] was 2% and the “Population Mitotic Cells (%)” value [4] was 18%. The “Population Normal (%)” value [4] was 99%, the “Population Pyknosed Nuclei (%)” value [4] was 10% and the “Total Cell Count” value [4] was 110. For the same compound, the “Population Apoptotic (%)” value [5] was 87%, the “Population Fragmented Nuclei (%)” value [5] was 25% and the “Population Healthy Nuclei (%)” value [5] was 64%. The “Population Hoechst High Intensity Objects (%)” value [5] was 0%, the “Population Membrane Permeable-Phenotype (%)” value [5] was 2% and the “Population Mitochondria Different-Phenotype (%)” value [5] was 0%. For the same compound, the “Population Mitotic Cells (%)” value [5] was 12%, the “Population Normal (%)” value [5] was 99% and the “Population Pyknosed Nuclei (%)” value [5] was 10%. For the same compound, the “Population Tubulin-Different-Phenotype (%)” value [5] was 2%, the “Total Cell Count” value [5] was 311 and the “Population Apoptotic (%)” value [6] was 55%. For the same compound, the “Population Fragmented Nuclei (%)” value [6] was 18%, the “Population Healthy Nuclei (%)” value [6] was 74% and the “Population Hoechst High Intensity Objects (%)” value [6] was 2%. For the same compound, the “Population Membrane Permeable-Phenotype (%)” value [6] was 9%, the “Population Mitochondria Different-Phenotype (%)” value [6] was 6% and the “Population Mitotic Cells (%)” value [6] was 44%. For the same compound, the “Population Normal (%)” value [6] was 97%, the “Population Pyknosed Nuclei (%)” value [6] was 6% and the “Population Tubulin-Different-Phenotype (%)” value [6] was 5%. For the same compound, the “Total Cell Count” value [6] was 143, the “Population Apoptotic (%)” value [7] was 83% and the “Population Fragmented Nuclei (%)” value [7] was 27%. The “Population Healthy Nuclei (%)” value [7] was 66%, the “Population Hoechst High Intensity Objects (%)” value [7] was 1% and the “Population Membrane Permeable-Phenotype (%)” value [7] was 4%. The “Population Mitochondria Different-Phenotype (%)” value [7] was 0%, the “Population Mitotic Cells (%)” value [7] was 16% and the “Population Normal (%)” value [7] was 98%. For the same compound, the “Population Pyknosed Nuclei (%)” value [7] was 5%, the “Population Tubulin-Different-Phenotype (%)” value [7] was 1% and the “Total Cell Count” value [7] was 318. The “Population Apoptotic (%)” value [8] was 50%, the “Population Fragmented Nuclei (%)” value [8] was 22% and the “Population Healthy Nuclei (%)” value [8] was 72%. The “Population Hoechst High Intensity Objects (%)” value [8] was 0%, the “Population Mitochondria Different-Phenotype (%)” value [8] was 1% and the “Population Mitotic Cells (%)” value [8] was 50%. For the same compound, the “Population Normal (%)” value [8] was 100%, the “Population Pyknosed Nuclei (%)” value [8] was 4% and the “Population Tubulin-Different-Phenotype (%)” value [8] was 2%. The “Total Cell Count” value [8] was 123, the “Population Apoptotic (%)” value [9] was 91% and the “Population Fragmented Nuclei (%)” value [9] was 22%. For the same compound, the “Population Healthy Nuclei (%)” value [9] was 70%, the “Population Hoechst High Intensity Objects (%)” value [9] was 3% and the “Population Membrane Permeable-Phenotype (%)” value [9] was 4%. For the same compound, the “Population Mitochondria Different-Phenotype (%)” value [9] was 1%, the “Population Mitotic Cells (%)” value [9] was 8% and the “Population Normal (%)” value [9] was 96%. For the same compound, the “Population Pyknosed Nuclei (%)” value [9] was 7%, the “Population Tubulin-Different-Phenotype (%)” value [9] was 2% and the “Total Cell Count” value [9] was 483. The “Population Apoptotic (%)” value [10] was 78%, the “Population Fragmented Nuclei (%)” value [10] was 14% and the “Population Healthy Nuclei (%)” value [10] was 77%. The “Population Hoechst High Intensity Objects (%)” value [10] was 4%, the “Population Membrane Permeable-Phenotype (%)” value [10] was 3% and the “Population Mitochondria Different-Phenotype (%)” value [10] was 3%. The “Population Mitotic Cells (%)” value [10] was 21%, the “Population Normal (%)” value [10] was 95% and the “Total Cell Count” value [10] was 184. For the same compound, the “Population Apoptotic (%)” value [11] was 88%, the “Population Fragmented Nuclei (%)” value [11] was 20% and the “Population Healthy Nuclei (%)” value [11] was 71%. For the same compound, the “Population Hoechst High Intensity Objects (%)” value [11] was 1%, the “Population Membrane Permeable-Phenotype (%)” value [11] was 5% and the “Population Mitochondria Different-Phenotype (%)” value [11] was 1%. For the same compound, the “Population Mitotic Cells (%)” value [11] was 11%, the “Population Normal (%)” value [11] was 98% and the “Population Pyknosed Nuclei (%)” value [11] was 8%. For the same compound, the “Population Tubulin-Different-Phenotype (%)” value [11] was 3%, the “Total Cell Count” value [11] was 451 and the “Population Apoptotic (%)” value [12] was 85%. For the same compound, the “Population Fragmented Nuclei (%)” value [12] was 18%, the “Population Healthy Nuclei (%)” value [12] was 77% and the “Population Membrane Permeable-Phenotype (%)” value [12] was 7%. The “Population Mitochondria Different-Phenotype (%)” value [12] was 6%, the “Population Mitotic Cells (%)” value [12] was 14% and the “Population Pyknosed Nuclei (%)” value [12] was 4%. For the same compound, the “Population Tubulin-Different-Phenotype (%)” value [12] was 5% and the “Total Cell Count” value [12] was 163.
